Test results as given in ChEMBL document CHEMBL1157241, “Search for Hsp90 inhibitors with potential anticancer activity: isolation and SAR studies of radicicol and monocillin I from two plant-associated fungi of the Sonoran desert” (J Nat Prod, 2006).
Active and inactive are the calls of the source. The calls are words filed in the database; no cut-off is given here.

Columns and labels:
Oryctolagus cuniculus = species on record: Oryctolagus cuniculus; assay: Inhibition of Hsp90 in rabbit reticulocyte lysate assessed as inhibition of heat-denatured firefly luciferase renaturation at 10 uM relative to geldanamycin
Procedure, shortened: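 Rabbit reticulocyte lysate with an ATP-regenerating system (10 mM phosphocreatine, 1 mM ATP, 17.5 units creatine phosphokinase) was preincubated 20 min with compound in DMSO. Firefly luciferase (100 nM, pH 7.8 tricine buffer) was heat-denatured 8 min at 40 °C, then diluted 10-fold into the lysate and incubated at 28 °C. Luminescence was read in triplicate at 3 min and expressed as % of DMSO control.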

MCF7 [1] = assay: Antiproliferative activity against human MCF7 cells at 1 uM by MTT assay; format: functional, cell-based
[2] = Cytotoxicity against in mouse 3T3-Y9/B12 cells at 10 uM; format: cell-based
Procedure, shortened: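 Mouse 3T3-Y9/B12 heat-shock reporter cells were plated at 20 000 cells/well and left to attach overnight. Compound was added at 10.0 µM in triplicate wells and incubated overnight. Treated wells were then examined by microscope for toxicity, recording whether any living cells remained.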

Mus musculus = species on record: Mus musculus; assay: Induction of heat shock response in mouse 3T3-Y9/B12 cells at 5 uM by fluorescence technique relative to geldanamycin; format: functional, cell-based
Procedure, shortened: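 3T3-Y9/B12 reporter cells were plated at 20 000 cells/well and attached overnight. Triplicate wells received compound at 5.0 µM, GDA positive control at 5.0 µM, or DMSO vehicle (≤0.1%). After overnight incubation, wells were rinsed and read in PBS by fluorescence (ex 485, em 525 nm). Signal was expressed as percentage of DMSO control, mean ± SD of triplicates, with three independent experiments.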

MCF7 [3] = assay: Antiproliferative activity against human MCF7 cells by MTT assay; format: functional, cell-based
Procedure, shortened: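 MCF-7 cells were seeded at 2000 cells/well and dosed the next day with serial dilutions in triplicate. GDA was the positive control and DMSO vehicle the negative control. After 3 days at 37 °C under 5% CO2, MTT was added for 3 h in the dark. Medium was replaced with DMSO and absorbance read at 570 nm, minus 650 nm background.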

SMILES	Activity (Oryctolagus cuniculus)	Activity (MCF7 [1])	Activity [2]	Activity (Mus musculus)	IC50 (MCF7 [3]) [nM]
C[C@H]1CCC[C@@H](O)CCCCCc2cc(O)cc(O)c2C(=O)O1 (stereo in doubt; 14)	Active	inactive	–	–	–
C[C@H]1CCC[C@@H](O)CCCCCc2cc(O)cc(O)c2C(=O)O1 (stereo in doubt; 16)	Active	inactive	–	–	–
COc1cc2c(c(OC)c1)C(=O)O[C@H](C)C[C@H]1O[C@@H]1/C=C\C=C\C(=O)C2 [DIMETHYL MONOCILLIN I]	–	–	Toxic	–	–
COc1cc(OC)c2c(c1Cl)CC(=O)/C=C/C=C\[C@H]1O[C@@H]1C[C@@H](C)OC2=O [DIMETHYL RADICICOL]	–	inactive	Toxic	Active	–
C[C@@H]1C[C@H](O)CCCCCC(=O)Cc2cc(O)cc(O)c2C(=O)O1 [HEXAHYDROMONOCILLIN I]	–	–	Toxic	–	–
C[C@@H]1C[C@H](O)CCCCCC(=O)Cc2c(Cl)c(O)cc(O)c2C(=O)O1 [HEXAHYDRORADICICOL]	–	–	Toxic	–	–
C[C@@H]1C[C@H]2O[C@@H]2/C=C\C=C\C(=O)Cc2cc(O)cc(O)c2C(=O)O1 [MONOCILLIN I]	Active	–	Toxic	Active	340
COc1cc(O)c2c(c1)CC(=O)/C=C/C=C\[C@H]1O[C@@H]1C[C@@H](C)OC2=O [MONOMETHYL MONOCILLIN I]	–	inactive	Toxic	Active	–
COc1cc(O)c2c(c1Cl)CC(=O)/C=C/C=C\[C@H]1O[C@@H]1C[C@@H](C)OC2=O [MONOMETHYL RADICICOL]	Active	–	Toxic	Active	900
C[C@@H]1C[C@H]2O[C@@H]2/C=C\C=C\C(=O)Cc2c(Cl)c(O)cc(O)c2C(=O)O1 [RADICICOL]	Active	–	Toxic	Active	30
C[C@@H]1C[C@H]2O[C@@H]2CCCCC(=O)Cc2cc(O)cc(O)c2C(=O)O1 [TETRAHYDROMONOCILLIN I]	Active	inactive	Toxic	Active	–
C[C@@H]1C[C@H]2O[C@@H]2CCCCC(=O)Cc2c(Cl)c(O)cc(O)c2C(=O)O1 [TETRAHYDRORADICICOL]	Active	–	Toxic	Active	190
C[C@H]1CCCC(=O)CCCCCc2cc(O)cc(O)c2C(=O)O1 [ZEARALANONE]	–	–	Toxic	–	–
C[C@H]1CCCC(=O)CCC/C=C/c2cc(O)cc(O)c2C(=O)O1 [ZEARALENONE]	Active	inactive	Toxic	–	–
C[C@H]1CCC[C@H](O)CCCCCc2cc(O)cc(O)c2C(=O)O1 [ZERANOL]	–	–	Toxic	–	–
